Measured values as given in ChEMBL document CHEMBL2046311, “Design, synthesis, and molecular hybrids of caudatin and cinnamic acids as novel anti-hepatitis B virus agents” (Eur J Med Chem, 2012).

What was measured:
[1] = Cytotoxicity against human HepG2(2.2.15) cells by modified-MTT assay; type: cell-based
Summary of the method: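 HepG 2.2.15 cells in RPMI-1640 with 10% fetal calf serum at 37 °C, 5% CO2. Compounds in DMSO, final DMSO below 2.5 μL/mL. Viability read by modified MTT method. CC50 is the mean of at least two experiments.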

[2] = Selectivity index, ratio of CC50 for human HepG2(2.2.15) cells to IC50 for Hepatitis B virus infected in human HepG2(2.2.15) cells assessed as inhibition of viral surface antigen secretion; type: functional
Summary of the method: (§1)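 SI calculated as CC50 (MTT, HepG 2.2.15) divided by IC50 for the named read-out (HBV DNA by real-time PCR, or HBeAg or HBsAg secretion by ELISA), in the same cell line.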

Mus musculus [3] = assay: Acute toxicity in Kunming mouse assessed as change in body weight at 50 mg/kg, po administered as single dose measured on day 7 (Rvb =26.3 g); type: organism-based; set-up: dose 50 mg/kg, route oral; conditions: in vivo
[4] = Cytotoxicity against human HepG2(2.2.15) cells assessed as cell viability at 10 uM after 72 hrs by MTT assay; type: cell-based; conditions: hepg2 2.2.15, 72 h
Summary of the method: (§2)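 Cell viability measured by MTT under the 10 μM luciferase reporter treatment conditions, at 48 h and 72 h.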

Mus musculus [5] = assay: Acute toxicity in Kunming mouse assessed as mortality at 1250 mg/kg, po administered as single dose measured up to 14 days; type: organism-based; set-up: dose 1250 mg/kg, route oral; conditions: in vivo, 336 h
Mus musculus [6] = assay: Acute toxicity in Kunming mouse assessed as abnormality at 50 to 1250 mg/kg, po administered as single dose measured up to 14 days; type: organism-based; set-up: dose 50-1250 mg/kg, route oral; conditions: in vivo, 336 h
Nucleic Acid [7] = assay: Increase of enhancer 1 transcriptional activity in HBV infected in human HepG2(2.2.15) cells transfected with pGL3 at 10 uM after 3 days by luciferase reporter gene assay relative to mock-treated control; type: cell-based; conditions: Hepatitis B virus
Summary of the method: (§3)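 HepG 2 cells transiently transfected by Lipofectamine 2000 with HBV promoter/enhancer firefly luciferase reporters in pGL3, with phRL-CMV Renilla luciferase as internal control. Cells split 24 h after transfection and cultured 3 days, then treated at 10 μM for 3 days. Dual-luciferase read-out in triplicate. Fold activity = treated/mock-treated activity.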

Mus musculus [8] = assay: Acute toxicity in Kunming mouse assessed as change in body weight at 1250 mg/kg, po administered as single dose measured on day 7 (Rvb =26.3 g); type: organism-based; set-up: dose 1250 mg/kg, route oral; conditions: in vivo
Hepatitis B virus [9] = assay: Antiviral activity against Hepatitis B virus infected in human HepG2(2.2.15) cells assessed as inhibition of viral DNA replication by PCR analysis; type: functional, organism-based
Summary of the method: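 HepG 2.2.15 cells grown in RPMI-1640 with 10% fetal calf serum, […] and penicillin/streptomycin at 37 °C, 5% CO2. Compounds added in DMSO, kept below 2.5 μL/mL. HBV DNA quantified by SYBR Green real-time PCR with HBV-specific primers spanning 541–591 bp. IC50 values are means of at least two experiments.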

Mus musculus [10] = assay: Acute toxicity in Kunming mouse assessed as change in body weight at 250 mg/kg, po administered as single dose measured on day 7 (Rvb =26.3 g); type: organism-based; set-up: dose 250 mg/kg, route oral; conditions: in vivo
Mus musculus [11] = assay: Acute toxicity in Kunming mouse assessed as change in body weight at 250 mg/kg, po administered as single dose measured on day 14 (Rvb =28.5 g); type: organism-based; set-up: dose 250 mg/kg, route oral; conditions: in vivo
[12] = Selectivity index, ratio of CC50 for human HepG2(2.2.15) cells to IC50 for Hepatitis B virus infected in human HepG2(2.2.15) cells assessed as inhibition of viral e antigen secretion; type: functional; summary of the method: as §1
Mus musculus [13] = assay: Acute toxicity in Kunming mouse assessed as mortality at 250 mg/kg, po administered as single dose measured up to 14 days; type: organism-based; set-up: dose 250 mg/kg, route oral; conditions: in vivo, 336 h
Mus musculus [14] = assay: Acute toxicity in Kunming mouse assessed as change in body weight at 1250 mg/kg, po administered as single dose measured on day 14 (Rvb =28.5 g); type: organism-based; set-up: dose 1250 mg/kg, route oral; conditions: in vivo
Hepatitis B virus [15] = assay: Antiviral activity against Hepatitis B virus infected in human HepG2(2.2.15) cells assessed as inhibition of viral e antigen secretion by ELISA; type: functional, organism-based
Summary of the method: (§4)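 HepG 2.2.15 cells in RPMI-1640 with 10% fetal calf serum at 37 °C, 5% CO2. Compounds dissolved in DMSO, culture DMSO below 2.5 μL/mL. Secreted HBeAg and HBsAg measured by ELISA. IC50 values are means of at least two experiments.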

Mus musculus [16] = assay: Acute toxicity in Kunming mouse assessed as change in body weight at 50 mg/kg, po administered as single dose measured on day 14 (Rvb =28.5 g); type: organism-based; set-up: dose 50 mg/kg, route oral; conditions: in vivo
Hepatitis B virus [17] = assay: Antiviral activity against Hepatitis B virus infected in human HepG2(2.2.15) cells assessed as inhibition of viral surface antigen secretion by ELISA; type: functional, organism-based; summary of the method: as §4
Mus musculus [18] = assay: Acute toxicity in Kunming mouse assessed as mortality at 50 mg/kg, po administered as single dose measured up to 14 days; type: organism-based; set-up: dose 50 mg/kg, route oral; conditions: in vivo, 336 h
Mus musculus [19] = assay: Acute toxicity in po dosed Kunming mouse; type: organism-based; conditions: in vivo
Nucleic Acid [20] = assay: Inhibition of X promoter transcriptional activity in HBV infected in human HepG2(2.2.15) cells transfected with pGL3 at 10 uM after 3 days by luciferase reporter gene assay relative to mock-treated control; type: cell-based; conditions: Hepatitis B virus; summary of the method: as §3
[21] = Selectivity index, ratio of CC50 for human HepG2(2.2.15) cells to IC50 for Hepatitis B virus infected in human HepG2(2.2.15) cells assessed as inhibition of viral DNA replication; type: functional; summary of the method: as §1
[22] = Cytotoxicity against human HepG2(2.2.15) cells assessed as cell viability at 10 uM after 48 hrs by MTT assay; type: cell-based; conditions: hepg2 2.2.15, 48 h; summary of the method: as §2

| Compound | CC50 [1] [µM] | Ratio CC50/IC50 [2] | IC50 (Hepatitis B virus [9]) [µM] | Ratio CC50/IC50 [12] | IC50 (Hepatitis B virus [15]) [µM] | IC50 (Hepatitis B virus [17]) [µM] | Ratio CC50/IC50 [21] | also measured |
| --- | --- | --- | --- | --- | --- | --- | --- | --- |
| COc1cc(/C=C/C(=O)O[C@H]2CC[C@@]3(C)C(=CC[C@]4(O)[C@@H]3C[C@@H](OC(=O)/C=C(\C)C(C)C)[C@@]3(C)[C@]4(O)CC[C@@]3(O)C(C)=O)C2)cc(OC)c1OC | > 1820 | >330 | 2.44 | >330 | 5.52 | 5.52 | >746.6 | Activity (Mus musculus [3]): 26.7%; Activity [4]: 85.6%; Activity (Mus musculus [5]): Non-toxic; Activity (Mus musculus [6]): Non-toxic; fold change (FC) (Nucleic Acid [7]): 9.4; Activity (Mus musculus [8]): 26.5%; Activity (Mus musculus [10]): 27.3%; Activity (Mus musculus [11]): 29.8%; Activity (Mus musculus [13]): Non-toxic; Activity (Mus musculus [14]): 28.8%; Activity (Mus musculus [16]): 28.9%; Activity (Mus musculus [18]): Non-toxic; LD50 (Mus musculus [19]): 1250 mg/kg; fold change (FC) (Nucleic Acid [20]): 5.6; Activity [22]: 97.4% |
| CC(=O)[C@]1(O)CC[C@@]2(O)[C@]1(C)[C@H](OC(=O)/C=C(\C)C(C)C)C[C@@H]1[C@@]3(C)CC[C@H](OC(=O)/C=C/c4ccc(Cl)cc4Cl)CC3=CC[C@]12O | > 1890 | >8.8 | 14.5 | >1.6 | 1180 | 216 | >130.3 | – |
| CC(=O)[C@]1(O)CC[C@@]2(O)[C@]1(C)[C@H](OC(=O)/C=C(\C)C(C)C)C[C@@H]1[C@@]3(C)CC[C@H](OC(=O)/C=C/c4ccc(F)c(F)c4F)CC3=CC[C@]12O | 397 | >71.1 | 2.83 | 28.3 | 14 | < 5.58 | 140.2 | – |
| CCOc1ccccc1/C=C/C(=O)O[C@H]1CC[C@@]2(C)C(=CC[C@]3(O)[C@@H]2C[C@@H](OC(=O)/C=C(\C)C(C)C)[C@@]2(C)[C@]3(O)CC[C@@]2(O)C(C)=O)C1 | > 1730 | >42.6 | 12 | >4.3 | 404 | 40.6 | >143.8 | – |
| CC(=O)[C@]1(O)CC[C@@]2(O)[C@]1(C)[C@H](OC(=O)/C=C(\C)C(C)C)C[C@@H]1[C@@]3(C)CC[C@H](OC(=O)/C=C/c4ccc(C=O)cc4)CC3=CC[C@]12O | 40.2 | 1.7 | 6.34 | 2.1 | 19.2 | 23.5 | 6.3 | – |
| CC(=O)[C@]1(O)CC[C@@]2(O)[C@]1(C)[C@H](OC(=O)/C=C(\C)C(C)C)C[C@@H]1[C@@]3(C)CC[C@H](OC(=O)/C=C/c4ccccc4C(F)(F)F)CC3=CC[C@]12O | 1760 | 37.6 | 5 | <1.4 | > 1280 | 46.9 | 352.9 | – |
